This passage reports IC50 and Ki results from ChEMBL document CHEMBL1142414, “Comprehensive mechanistic analysis of hits from high-throughput and docking screens against beta-lactamase” (J Med Chem, 2008).

Test system in one assay: not listed separately
Description: Inhibition of chymotrypsin in presence of 0.1% Triton X-100. Summed up: (§1)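 Chymotrypsin (28 nM) preincubated 5 min with inhibitor, then reaction started with 200 µM N-succinyl-Ala-Ala-Pro-Phe p-nitroanilide. In the no-preincubation variant, inhibitor and substrate were mixed first and enzyme was added to start. Progress read at 410 nm.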
For the molecule `COc1cccc2cc(C(=O)n3ccc(C)n3)c(=O)oc12`, the IC50 (usually the concentration needed to halve the response being measured) was 70 µM.
The same measure, in the same setting: as for `CC(C)(C)OC(=O)NCCc1nnc(S(=O)(=O)Cc2ccc(Cl)cc2Cl)o1`, the figure is below 1 µM; as for `CCCC12CN(C(=O)c3ccc(OC)cc3)CC(C)(CN(C(=O)c3ccc(OC)cc3)C1)C2=O`, above 600 µM; as for `CCOC(=O)SC1=N/C(=C/c2ccc(N(C)C)cc2)C(=O)S1`, 8 µM.
The same measure, in the same setting: next, `O=c1oc2c(O)c(O)cc3c(=O)oc4c(O)c(O)cc1c4c23` [ELLAGIC ACID]: below 600 µM; `C[C@H]1[C@H]2C=C[C@@H]1[C@@H](C(=O)O)[C@@H]2c1c2ccc(=O)c(O)c-2oc2c(O)c(O)ccc12`: above 600 µM.
Still for that read-out and setting: next, `O=C(NCCc1ccccc1)C1CCCN(S(=O)(=O)c2cccc3nsnc23)C1` (stereo not given): 345 µM; `Cc1occc1C(=O)n1nnc2ccccc21`: below 1 µM; `CC(C)[C@H](NC(=O)OC(C)(C)C)c1nnc(S(=O)(=O)Cc2c(F)cccc2Cl)o1` (stereo in doubt; 1): below 1 µM.

Target in another assay: not listed separately
Description: Inhibition of beta-lactamase AmpC. Summed up:
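Cuvette assay with 1 nM AmpC β-lactamase and 200 µM nitrocefin, Triton X-100 at either 0.00002 or 0.1%. Compound and enzyme preincubated 5 min, then substrate added to start the reaction.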
As to `O=C(O)c1ccc2c(c1)C(=O)N(C(Cc1ccc(O)cc1)C(=O)O)C2=O` (racemic), affinity was put at a Ki of 140 µM.
`COc1cccc2cc(C(=O)n3ccc(C)n3)c(=O)oc12` returned a 50% inhibitory concentration (IC50) of 25 µM.
Same read-out and setting: as for `CC(C)(C)OC(=O)NCCc1nnc(S(=O)(=O)Cc2ccc(Cl)cc2Cl)o1`, the figure is below 1 µM; as for `CCCC12CN(C(=O)c3ccc(OC)cc3)CC(C)(CN(C(=O)c3ccc(OC)cc3)C1)C2=O`, 15 µM.
Regarding `CCOC(=O)SC1=N/C(=C/c2ccc(N(C)C)cc2)C(=O)S1`, the 50% inhibitory concentration (IC50) worked out at 60 µM.
Still for that read-out and setting: next, `O=c1oc2c(O)c(O)cc3c(=O)oc4c(O)c(O)cc1c4c23` [ELLAGIC ACID]: 146 µM.
Still for that read-out and setting: as for `C[C@H]1[C@H]2C=C[C@@H]1[C@@H](C(=O)O)[C@@H]2c1c2ccc(=O)c(O)c-2oc2c(O)c(O)ccc12`, the figure is 70 µM; as for `O=C(NCCc1ccccc1)C1CCCN(S(=O)(=O)c2cccc3nsnc23)C1` (stereo not given), above 600 µM; as for `Cc1occc1C(=O)n1nnc2ccccc21`, 20 µM.
In the case of `CC(C)[C@H](NC(=O)OC(C)(C)C)c1nnc(S(=O)(=O)Cc2c(F)cccc2Cl)o1` (stereo in doubt; 1), the half-maximal inhibitory concentration (IC50) is below 1 µM.

Target in a further assay: not listed separately
Description: Inhibition of malate dehydrogenase in presence of 0.1% Triton X-100. In short, it runs like this: (§2)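 Malate dehydrogenase (2 nM) incubated 5 min with inhibitor, then reaction started with 200 µM oxaloacetic acid plus 200 µM NADH. In the no-preincubation variant, inhibitor, oxaloacetate and NADH were mixed first and enzyme was added last. NADH consumption followed at 340 nm.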
Regarding `CCOC(=O)SC1=N/C(=C/c2ccc(N(C)C)cc2)C(=O)S1`, the IC50 is above 600 µM.
Same read-out and setting: as for `O=c1oc2c(O)c(O)cc3c(=O)oc4c(O)c(O)cc1c4c23` [ELLAGIC ACID], the figure is 106 µM; as for `C[C@H]1[C@H]2C=C[C@@H]1[C@@H](C(=O)O)[C@@H]2c1c2ccc(=O)c(O)c-2oc2c(O)c(O)ccc12`, 45 µM; as for `Cc1occc1C(=O)n1nnc2ccccc21`, above 600 µM.
On the same count and under the same terms, as for `CC(C)[C@H](NC(=O)OC(C)(C)C)c1nnc(S(=O)(=O)Cc2c(F)cccc2Cl)o1` (stereo in doubt; 1), the figure is above 600 µM.

Target in the next assay: not listed separately
Description: Inhibition of beta-lactamase AmpC in presence of 0.1% Triton X-100. Summed up:
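Cuvette assay with 1 nM AmpC β-lactamase and 200 µM nitrocefin, Triton X-100 at either 0.00002 or 0.1%. Compound and enzyme preincubated 5 min, then substrate added to start the reaction. Nitrocefin hydrolysis read at 482 nm by UV–visible spectrophotometry at room temperature.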
With `O=C(O)c1ccc2c(c1)C(=O)N(C(Cc1ccc(O)cc1)C(=O)O)C2=O` (racemic), the concentration for half-maximal inhibition (IC50) worked out at 210 µM.
The same measure, in the same setting: as for `COc1cccc2cc(C(=O)n3ccc(C)n3)c(=O)oc12`, the figure is 20 µM; as for `CC(C)(C)OC(=O)NCCc1nnc(S(=O)(=O)Cc2ccc(Cl)cc2Cl)o1`, below 1 µM; as for `CCCC12CN(C(=O)c3ccc(OC)cc3)CC(C)(CN(C(=O)c3ccc(OC)cc3)C1)C2=O`, 95 µM.
The same measure, in the same setting: as for `CCOC(=O)SC1=N/C(=C/c2ccc(N(C)C)cc2)C(=O)S1`, the figure is above 600 µM.
As for `O=c1oc2c(O)c(O)cc3c(=O)oc4c(O)c(O)cc1c4c23` [ELLAGIC ACID], the IC50 was above 600 µM.
With `C[C@H]1[C@H]2C=C[C@@H]1[C@@H](C(=O)O)[C@@H]2c1c2ccc(=O)c(O)c-2oc2c(O)c(O)ccc12`, the IC50 was above 600 µM.
Take `Cc1occc1C(=O)n1nnc2ccccc21`: the 50% inhibitory concentration (IC50) came out at 38 µM.
On the same count and under the same terms, next, `CC(C)[C@H](NC(=O)OC(C)(C)C)c1nnc(S(=O)(=O)Cc2c(F)cccc2Cl)o1` (stereo in doubt; 1): below 1 µM.

For the next assay, the target named is T1, Cruzipain (Trypanosoma cruzi, UniProt P25779). Description: Inhibition of cruzain in presence of 0.01% Triton X-100. Summed up: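 Recombinant cruzain (10 nM) in 0.1 M sodium acetate pH 5.5 with 5 mM DTT and 0.01% Triton X-100, substrate 2.5 µM Z-Phe-Arg-AMC. Cleavage read fluorimetrically in 96-well format, excitation 355 nm, emission 460 nm.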
T1 sequence (P25779 whole entry): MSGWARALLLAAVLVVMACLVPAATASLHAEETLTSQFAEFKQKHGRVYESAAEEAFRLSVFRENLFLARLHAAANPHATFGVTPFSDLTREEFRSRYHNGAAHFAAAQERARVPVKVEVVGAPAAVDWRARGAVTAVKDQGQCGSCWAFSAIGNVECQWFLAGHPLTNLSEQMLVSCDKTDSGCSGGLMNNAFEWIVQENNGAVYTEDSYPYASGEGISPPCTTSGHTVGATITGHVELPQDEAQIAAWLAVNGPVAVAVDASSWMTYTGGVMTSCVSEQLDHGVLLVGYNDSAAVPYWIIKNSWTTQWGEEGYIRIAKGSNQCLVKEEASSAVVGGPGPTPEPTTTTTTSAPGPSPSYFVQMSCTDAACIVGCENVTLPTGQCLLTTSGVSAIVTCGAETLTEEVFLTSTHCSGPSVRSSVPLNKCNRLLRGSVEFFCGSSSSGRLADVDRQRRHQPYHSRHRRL
As for `O=C(O)c1ccc2c(c1)C(=O)N(C(Cc1ccc(O)cc1)C(=O)O)C2=O` (racemic), the IC50 was above 10000 µM.
On the same count and under the same terms, next, `COc1cccc2cc(C(=O)n3ccc(C)n3)c(=O)oc12`: 106 µM; `CC(C)(C)OC(=O)NCCc1nnc(S(=O)(=O)Cc2ccc(Cl)cc2Cl)o1`: 470 µM; `CCCC12CN(C(=O)c3ccc(OC)cc3)CC(C)(CN(C(=O)c3ccc(OC)cc3)C1)C2=O`: above 600 µM.
For `CCOC(=O)SC1=N/C(=C/c2ccc(N(C)C)cc2)C(=O)S1`, the IC50 stood at 73 µM.
Regarding `O=c1oc2c(O)c(O)cc3c(=O)oc4c(O)c(O)cc1c4c23` [ELLAGIC ACID], the concentration for half-maximal inhibition (IC50) stood at 220 µM.
Same read-out and setting: next, `C[C@H]1[C@H]2C=C[C@@H]1[C@@H](C(=O)O)[C@@H]2c1c2ccc(=O)c(O)c-2oc2c(O)c(O)ccc12`: 45 µM; `Cc1occc1C(=O)n1nnc2ccccc21`: below 600 µM.
The same measure, in the same setting: next, `CC(C)[C@H](NC(=O)OC(C)(C)C)c1nnc(S(=O)(=O)Cc2c(F)cccc2Cl)o1` (stereo in doubt; 1): below 1 µM.

The target of the next assay is T1, Cruzipain. Description: Inhibition of cruzain.
Turning to `O=C(O)c1ccc2c(c1)C(=O)N(C(Cc1ccc(O)cc1)C(=O)O)C2=O` (racemic), the 50% inhibitory concentration (IC50) was above 10000 µM.
Still for that read-out and setting: next, `COc1cccc2cc(C(=O)n3ccc(C)n3)c(=O)oc12`: 120 µM.
The molecule `CC(C)(C)OC(=O)NCCc1nnc(S(=O)(=O)Cc2ccc(Cl)cc2Cl)o1` had an IC50 of 95 µM.
The same measure, in the same setting: as for `CCCC12CN(C(=O)c3ccc(OC)cc3)CC(C)(CN(C(=O)c3ccc(OC)cc3)C1)C2=O`, the figure is above 600 µM; as for `CCOC(=O)SC1=N/C(=C/c2ccc(N(C)C)cc2)C(=O)S1`, below 1 µM; as for `O=c1oc2c(O)c(O)cc3c(=O)oc4c(O)c(O)cc1c4c23` [ELLAGIC ACID], 64 µM.
In turn, `C[C@H]1[C@H]2C=C[C@@H]1[C@@H](C(=O)O)[C@@H]2c1c2ccc(=O)c(O)c-2oc2c(O)c(O)ccc12` displayed a half-maximal inhibitory concentration (IC50) of 95 µM.
The same measure, in the same setting: as for `Cc1occc1C(=O)n1nnc2ccccc21`, the figure is 106 µM; as for `CC(C)[C@H](NC(=O)OC(C)(C)C)c1nnc(S(=O)(=O)Cc2c(F)cccc2Cl)o1` (stereo in doubt; 1), below 1 µM.

Test system in a further assay: not listed separately
Description: Inhibition of chymotrypsin. Summed up:
as §1
Take `O=C(O)c1ccc2c(c1)C(=O)N(C(Cc1ccc(O)cc1)C(=O)O)C2=O` (racemic): the IC50 was above 10000 µM.
`COc1cccc2cc(C(=O)n3ccc(C)n3)c(=O)oc12` returned an IC50 of 70 µM.
`CC(C)(C)OC(=O)NCCc1nnc(S(=O)(=O)Cc2ccc(Cl)cc2Cl)o1` registered a half-maximal inhibitory concentration (IC50) below 1 µM.
Still for that read-out and setting: as for `CCCC12CN(C(=O)c3ccc(OC)cc3)CC(C)(CN(C(=O)c3ccc(OC)cc3)C1)C2=O`, the figure is below 1 µM; as for `CCOC(=O)SC1=N/C(=C/c2ccc(N(C)C)cc2)C(=O)S1`, below 1 µM; as for `O=c1oc2c(O)c(O)cc3c(=O)oc4c(O)c(O)cc1c4c23` [ELLAGIC ACID], 470 µM.
`C[C@H]1[C@H]2C=C[C@@H]1[C@@H](C(=O)O)[C@@H]2c1c2ccc(=O)c(O)c-2oc2c(O)c(O)ccc12`: the IC50 worked out at 67 µM.
`O=C(NCCc1ccccc1)C1CCCN(S(=O)(=O)c2cccc3nsnc23)C1` (stereo not given) showed an IC50 of 220 µM.
`Cc1occc1C(=O)n1nnc2ccccc21` registered an IC50 below 1 µM.
`CC(C)[C@H](NC(=O)OC(C)(C)C)c1nnc(S(=O)(=O)Cc2c(F)cccc2Cl)o1` (stereo in doubt; 1) had an IC50 below 1 µM.

Target in the next assay: not listed separately
Description: Inhibition of malate dehydrogenase. Summed up: as §2
Take `COc1cccc2cc(C(=O)n3ccc(C)n3)c(=O)oc12`: the half-maximal inhibitory concentration (IC50) is above 600 µM.
On the same count and under the same terms, as for `CC(C)(C)OC(=O)NCCc1nnc(S(=O)(=O)Cc2ccc(Cl)cc2Cl)o1`, the figure is above 600 µM; as for `CCCC12CN(C(=O)c3ccc(OC)cc3)CC(C)(CN(C(=O)c3ccc(OC)cc3)C1)C2=O`, above 600 µM.
On the same count and under the same terms, as for `CCOC(=O)SC1=N/C(=C/c2ccc(N(C)C)cc2)C(=O)S1`, the figure is 200 µM; as for `O=c1oc2c(O)c(O)cc3c(=O)oc4c(O)c(O)cc1c4c23` [ELLAGIC ACID], 55 µM; as for `C[C@H]1[C@H]2C=C[C@@H]1[C@@H](C(=O)O)[C@@H]2c1c2ccc(=O)c(O)c-2oc2c(O)c(O)ccc12`, 18 µM.
Take `O=C(NCCc1ccccc1)C1CCCN(S(=O)(=O)c2cccc3nsnc23)C1` (stereo not given): the IC50 is above 600 µM.
On the same count and under the same terms, as for `Cc1occc1C(=O)n1nnc2ccccc21`, the figure is 65 µM.
Still for that read-out and setting: as for `CC(C)[C@H](NC(=O)OC(C)(C)C)c1nnc(S(=O)(=O)Cc2c(F)cccc2Cl)o1` (stereo in doubt; 1), the figure is above 600 µM.
